Tests used:
[1] = system: Mus musculus; test: In vivo effective dose administered orally in mouse hypothermia assay (approximate ED50).; format: functional; conditions: po
Summary of the method: (§1)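 Charles River CF-1 mice (18-22 g, 4 per dose), housed individually 20 min before testing. Rectal temperature taken before dosing and 20 min after (sc 0.1 mL; oral 0.2 mL by gavage needle). A drop of ≥2 °F counted as positive. Doses started at 30 mg/kg and fell by half-log until 0/4 responded.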

[2] = system: Mus musculus; test: In vivo effective dose administered subcutaneously in mouse hypothermia assay.; format: functional; conditions: sc; summary of the method: as §1
[3] = system: Mus musculus; test: Tested in vivo for the maximum temperature decrease in mouse hypothermia assay.; format: functional
Summary of the method: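 CF-1 mice (18-22 g, 4 per dose), dosed sc or orally. Rectal temperature measured before dosing and 20 min after. The mean maximum temperature drop (°F) at 20 min after any dose is recorded as an efficacy index.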

[4] = species on record: Felis catus; test: Maximum decrease observed; format: functional; design: unit not given here
[5] = system: Felis catus; test: Maximum decrease on arterial blood pressure at 1 mg/kg; format: functional
Summary of the method: (§2)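 Adult cats (2.5-4.0 kg) anesthetized with ketamine 11 mg/kg im, then chloralose 80 mg/kg iv. Femoral artery cannulated for blood pressure, femoral vein for drug. Ventilated, paralyzed with gallamine 4 mg/kg iv, rectal temperature held at 37-38 °C. Cumulative iv doses given at 20-min intervals. Maximum decrease reported following a 1 mg/kg iv dose.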

[6] = system: Felis catus; test: Dose on arterial blood pressure (BP) in anesthetized cat; format: functional; summary of the method: as §2
[7] = species on record: Felis catus; test: Dose at which the SND has been reduced to 50% of the pretreatment value; format: functional
Summary of the method: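 Adult cats (2.5-4.0 kg), ketamine 11 mg/kg im then chloralose 80 mg/kg iv, ventilated, gallamine-paralyzed, rectal temperature 37-38 °C. Sympathetic nerve discharge quantified by cumulative integration. Cumulative iv doses were given at 20-min intervals. Value is the dose reducing discharge to 50% of pretreatment.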

[8] = system: Mus musculus; test: Behavioral time in mouse face to face assay at 32.5 umol/kg administered perorally; format: functional
Summary of the method: (§3)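 Male CF-1 mice (Charles River, 19-29 g), 8 pairs per dose, dosed sc, ip or orally in 0.25% methylcellulose or 0.1% citric acid; 30 min absorption housed with familiar partner. Pairs from different home cages placed in small litter-floored cage; face-to-face interaction duration scored visually for 3 min. Wilcoxon rank sum (two-tailed) vs daily control, p < 0.05.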

[9] = system: Mus musculus; test: Behavioral time in mouse face to face assay at 0.3 umol/kg administered perorally; format: functional; summary of the method: as §3
[10] = system: Mus musculus; test: Behavioral time in mouse isolation-induced aggression assay at 9.7 umol/kg administered perorally; format: functional
Summary of the method: (§4)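 Male CF-1 mice. Residents were isolated singly for at least 1 month; group-housed intruders were kept 4-6/cage. Mice weighed 28-30 g at first test. Residents got drug ip or orally in 0.25% methylcellulose or 0.1% citric acid 30 min before an untreated intruder was introduced. Latency to fighting was recorded, capped at 600 s. Dosing was blind, 6/group (vehicle n = 12), Wilcoxon rank sum.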

[11] = system: Mus musculus; test: Behavioral time in mouse face to face assay at 3.2 umol/kg administered perorally; format: functional; summary of the method: as §3
[12] = system: Mus musculus; test: Behavioral time in mouse isolation-induced aggression assay at 0 umol/kg administered perorally; format: functional; summary of the method: as §4
[13] = system: Mus musculus; test: Behavioral time in mouse isolation-induced aggression assay at 32.5 umol/kg administered perorally; format: functional; summary of the method: as §4
[14] = system: Mus musculus; test: Behavioral time in mouse face to face assay at 0 umol/kg administered perorally; format: functional; summary of the method: as §3
[15] = system: Rattus norvegicus; test: Effect on the synthesis rate of dopamine (DOPA) accumulation at the dose of 3.2 umol/kg in the rat ventral limbic brain region; format: functional, Limbic system
Summary of the method: (§5)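 Male Sprague-Dawley rats dosed sc with drug or vehicle at time zero. NSD 1015 (100 mg/kg ip) given 15 min later to block aromatic decarboxylase. Brain DOPA and 5-HTP measured by electrochemical detection with peak integration. Expressed as percent change from NSD 1015 plus saline controls. Control and test groups N = 6 each, compared by unpaired t test.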

[16] = system: Rattus norvegicus; test: Effect on the synthesis rate of 5 HTP accumulation at the dose of 3.2 umol/kg in the rat ventral limbic brain region; format: functional, Limbic system; summary of the method: as §5
[17] = system: Felis catus; test: Effect on arterial blood pressure (BP) in anesthetized cat; format: functional; summary of the method: as §2
[18] = system: Mus musculus; test: Tested in vivo for the effective dose administered orally in mouse hypothermia assay; format: functional; conditions: po; summary of the method: as §1
[19] = system: Rattus norvegicus; test: Effect on the synthesis rate of dopamine (DOPA) accumulation at the dose of 100 umol/kg in the rat ventral limbic brain region; format: functional, Limbic system; summary of the method: as §5
[20] = system: Rattus norvegicus; test: Effect on the synthesis rate of dopamine (DOPA) accumulation at the dose of 10 uM/kg in the rat ventral limbic brain region; format: functional, Limbic system; summary of the method: as §5
[21] = system: Rattus norvegicus; test: Effect on the synthesis rate of 5 HTP accumulation at the dose of 10 umol/kg in the rat ventral limbic brain region; format: functional, Limbic system; summary of the method: as §5
[22] = system: Rattus norvegicus; test: Effect on the synthesis rate of 5 HTP accumulation at the dose of 100 umol/kg in the rat ventral limbic brain region; format: functional, Limbic system; summary of the method: as §5
[23] = species on record: Rattus norvegicus; test: Effect on the synthesis rate of dopamine (DOPA) accumulation at the dose of […] in the rat ventral limbic brain region; format: functional, Limbic system
[24] = species on record: Rattus norvegicus; test: Effect on the synthesis rate of 5 HTP accumulation at the dose of […] in the rat ventral limbic brain region; format: functional, Limbic system

With `COc1cccc2c1[C@H](CC1CC1)[C@H](NCC1CC1)CC2` the ED50 [1] was over 93 µmol/kg, the ED50 [2] was 23 µmol/kg and the TMP.decrease [3] was 6.8 degrees F.
With `C=CCN(CCC)[C@@H]1CCc2cccc(OC)c2C1=C` the Max decrease [4] was 20, the Max decrease [5] was 51 and the BP [6] was 59%. It also gave an ED50 [7] of 0.91 µmol/kg, an ED50 [2] of over 97 µmol/kg and a Time [8] of 2.5 s. The Time [9] was 1.9 s, the Time [10] was 61 s and the Time [11] was 1.9 s. For the same compound, the Time [12] was 56 s, the Time [13] was 416 s and the Time [14] was 0.7 s. For the same compound, the TMP.decrease [3] was 3.6 degrees F, the Change [15] was -36% and the Change [16] was -52%.
Work on `C=CC[C@@H]1c2c(cccc2OC)CC[C@H]1NCC1CC1` (relative stereo) yielded a Max decrease [4] of 21, a Max decrease [5] of 46 and a BP [17] of 65%. For the same compound, the ED50 [7] was 0.81 µmol/kg, the ED50 [18] was over 97 µmol/kg and the ED50 [2] was 10 µmol/kg. It also gave a TMP.decrease [3] of 11.5 degrees F.
`C=CC[C@H]1c2cccc(OC)c2CC[C@H]1NCCC` was tested, and the Change [19] was -24%, the Change [20] was 35% and the Change [21] was 17%. It also gave a Change [22] of -36%.
With `C=CCN[C@@H]1CCc2cccc(OC)c2[C@@H]1CC1CC1` the ED50 [2] was 32 µmol/kg and the TMP.decrease [3] was 7.1 degrees F.
Work on `C=CCN[C@@H]1CCc2cccc(OC)c2[C@H]1CC1CC1` (relative stereo) yielded an ED50 [1] of over 97 µmol/kg, an ED50 [2] of 24 µmol/kg and a TMP.decrease [3] of 6.2 degrees F.
`CCCN[C@@H]1CCc2cccc(OC)c2[C@@H]1CCC` gave an ED50 [18] of over 101 µmol/kg, an ED50 [2] of 14 µmol/kg and a TMP.decrease [3] of 6.5 degrees F.
For `CCC[C@H]1c2c(cccc2OC)CC[C@H]1N(CCC)CCC`, the Max decrease [5] was 87, the Max decrease [6] was 137 and the ED50 [7] was over 2.94 µmol/kg. The ED50 [2] was 51 µmol/kg, the TMP.decrease [3] was 2.8 degrees F and the Change [23] was -14%. For the same compound, the Change [24] was -3.9%.
`C=CC[C@H]1c2c(cccc2OC)CC[C@H]1N(CCC)CCC` was tested, and the ED50 [2] was over 89 µmol/kg.
